Laboratory results published in the EternaBench riboswitch data.

Tests used:
[1] = system: MS2 coat protein; test: apparent Kd, MS2 coat protein; higher = weaker binding; RNA-MaP array; tryptophan 2.4 mM where present
In short: (§1)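 Binding was read on Illumina sequencing-chip clusters where stalled E. coli RNA polymerase had transcribed each design. A titration of SNAP-549-labelled MS2 coat protein began at 0.7 or 1.5 nM and doubled to 3 µM, once without ligand and once with constant ligand, in 100 mM Tris-HCl pH 7.5, 80 mM KCl, 4 mM MgCl2, BSA, DTT, yeast tRNA and Tween-20. The apparent Kd is the median of filtered per-cluster binding-curve fits, based on green signal normalised to red-channel RNA signal and control-cluster median Fmax.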

[2] = system: MS2 coat protein; test: apparent Kd, MS2 coat protein; higher = weaker binding; RNA-MaP array; theophylline 2 mM where present
In short: as §1

[3] = designed as: OFF switch for tryptophan, no ligand
[4] = ligand present: tryptophan, designed as: OFF switch for tryptophan
[5] = designed as: ON switch for tryptophan, no ligand
[6] = ligand present: tryptophan, designed as: ON switch for tryptophan
[7] = designed as: ON switch for theophylline, no ligand
[8] = ligand present: theophylline, designed as: ON switch for theophylline
[9] = designed as: OFF switch for theophylline, no ligand
[10] = ligand present: theophylline, designed as: OFF switch for theophylline

AGUUUAGACACGGCCGCCACUCGUGACAGAUUUCGCAGUGGUCAACAUGAGGAUCACCCAUGUCUGAGGACCGGGUGUUGAGUUU
apparent Kd [1, 3]: 44.1 nM
apparent Kd [1, 4]: 259 nM

CUAUGCAGGUCGGCCGCCACUACACACAUGAGGAUCACCCAUGUAGUUACUGGGUGAAGUGGCAGUAGGACCGGGACCUGCAUAU
apparent Kd [1, 5]: 257 nM
apparent Kd [1, 6]: 360 nM

UCGGAGAAGUCGGCCGCCACUGAACUCUUGUUCUACAUGAGGAUCACCCAUGUUCCUUUGUUUAACAGGACCGGGACUUAUACGA
apparent Kd [1, 5]: 224 nM
apparent Kd [1, 6]: 96.3 nM

CCUAUGCAGUCGGCCGCCACUGAACAUGAGGAUCACCCAUGUUAUUAUAAAUAUGGUCCUAAAAUCAGGACCGGGACUGUAUAGG
apparent Kd [1, 3]: 68 nM
apparent Kd [1, 4]: 228 nM

AUUCAUGGAAACAUGAGAUAUCCUACCGGUCGAGGACCGGUACGGCCGCCACUCGGUUGGUGGCACAUGAGGAUCACCCAUGUUA
apparent Kd [1, 5]: 291 nM
apparent Kd [1, 6]: 265 nM

UUAUAAGUACCGGUCCUCAGAUCCUCAUGACGAGGACCGGUACGGCCGCCACUCGAAACAUGAGGAUCACCCAUGUAAUAAUAUC
apparent Kd [1, 3]: 23.8 nM
apparent Kd [1, 4]: 24.7 nM

AUAACAUGAGGAUCACCCAUGUAUUGGUAACGAGGACCGGUACGGCCGCCACUCGAAUUUUGGUGGUAUAAUAUAUAUAUGAUUA
apparent Kd [1, 5]: 21 nM
apparent Kd [1, 6]: 20.6 nM

GGAUUAGAGGCGGCCGCCACUGGAACAUGAGGAUCACCCAUGUAGUGCAUGUAAUUAACCUCGAUCAGGACCGGGCCGAUAGUCA
apparent Kd [1, 3]: 59.9 nM
apparent Kd [1, 4]: 103 nM

AAUGUAUGGCACAUGAGGAUCACCCAUGUGCGAGGACCGGUACGGCCGCCACUCGGUCCUGGAUUCUUAUUACUAUACAUUAAUG
apparent Kd [1, 3]: 14.5 nM
apparent Kd [1, 4]: 16.7 nM

CACGAAAGAUCGGCCGCCACUAUUUGAUGUGUUCUUUCACAUGAGGAUCACCCAUGUUCUUAUUAUAGGACCGGGAUUGAGCGUG
apparent Kd [1, 3]: 83.8 nM
apparent Kd [1, 4]: 64.3 nM

GGUUACUCUACGGCCGCCACUGAUUAAUUAUAAUCCUGUACAUAAACAUGAGGAUCACCCAUGUACAGGACCGGGUAGUGUAACC
apparent Kd [1, 5]: 34.7 nM
apparent Kd [1, 6]: 29.1 nM

AACAGUUGGUCGGCCGCCACUACAUGAGGAUCACCCAUGUAGCGCGUUCUGCUCCAGGGCUCAUCUAGGACCGGGACACGAGUGU
apparent Kd [1, 3]: 15.1 nM
apparent Kd [1, 4]: 16 nM

AUGACUAACAAAGAAGAUAAAAUGGGUGAACGAGGACCGGUACGGCCGCCACUCGGACAUGAGGAUCACCCAUGUCCAUGUGCAA
apparent Kd [1, 3]: 22.3 nM
apparent Kd [1, 4]: 28.7 nM

CACGAAAGAUCGGCCGCCACUAAUCUAUGUGUACUAGCACAUGAGGAUCACCCAUGUUCUUGCGUUAGGACCGGGAUUGAGCGUG
apparent Kd [1, 3]: 22.2 nM
apparent Kd [1, 4]: 18.8 nM

UGUGCAUGAGUUGUAAAAGCUCAUGGGCAUCGAGGACCGGUACGGCCGCCACUCGGCUGUACAUGAGGAUCACCCAUGUCAGGGU
apparent Kd [1, 5]: 302 nM
apparent Kd [1, 6]: 567 nM

CACGAAAGAUCGGCCGCCACUCAUGUAGCUUACAUGAGGAUCACCCAUGUAUUUUCUUUCUUUUAGAGGACCGGGAUCGAGCGUG
apparent Kd [1, 5]: 37.4 nM
apparent Kd [1, 6]: 19.2 nM

CUGUACAUCUCGGCCGCCACUGCAACAUGUACACAUGGACAUGUACAUGAGGAUCACCCAUGUGGCAGGACCGGGAGGUGUGCAG
apparent Kd [1, 5]: 192 nM
apparent Kd [1, 6]: 26.5 nM

CUACAUUUGUAGAAACCGGUCAACAAUAAUCGAGGACCGGUACGGCCGCCACUCGUAUAAUUUUAUACAUGAGGAUCACCCAUGU
apparent Kd [1, 5]: 13.5 nM
apparent Kd [1, 6]: 13.4 nM

UCAUAAGUACCGGUCCUCAGAUCCUCAUGACGAGGACCGGUACGGCCGCCACUCGAAACAUGAGGAUCACCCAUGUAAUAAUACU
apparent Kd [1, 3]: 24.1 nM
apparent Kd [1, 4]: 23.6 nM

AACAUGAGCACGGCCGCCACUCCAUGAACAUGAGGAUCACCCAUACACAUGAGGAUCACCCAUGUGAGGACCGGGUGUCCAUGUG
apparent Kd [1, 3]: 13.3 nM
apparent Kd [1, 4]: 56.6 nM

GGGCGCGUGGACUGGCGUGCUCCGCUCCGUCGAGGACCGGUACGGCCGCCACUCGACAUGAGGAUCACCCAUGUGUGAGCUCGCG
apparent Kd [1, 3]: 152 nM
apparent Kd [1, 4]: 474 nM

AAUAAACAUGAGGAUCACCCAUGUAGGGUGCGAGGACCGGUACGGCCGCCACUCGGGUGAAAACAUGAGGAUCACCCAUGUUAAA
apparent Kd [1, 3]: 198 nM
apparent Kd [1, 4]: 420 nM

UCGUUUGAGGCGGCCGCCACUGGUCUCAUGGUCAACAUGAGGAUCACCCAUGUAUCUUUGCUAAGCAGGACCGGGCCUCGAGCGA
apparent Kd [1, 3]: 66.7 nM
apparent Kd [1, 4]: 36.8 nM

AUAUAUACAUGAGGAUCACCCAUGUUAUUUCGAGGACCGGUACGGCCGCCACUCGAUAGAGUAGAAGUAAAUUUUGAUUCAUGUA
apparent Kd [1, 5]: 20.6 nM
apparent Kd [1, 6]: 18.1 nM

UGUGGGCGCACGGCCGCCACUGUCUUCAUCUGUUUGUCUACAUGAGGAUCACCCAUGUUGGUUUACAGGACCGGGUGCAUCUAUG
apparent Kd [1, 5]: 45.2 nM
apparent Kd [1, 6]: 30.1 nM

AUAACAUGAGGAUCACCCAUGUAUUGGUUACGAGGACCGGUACGGCCGCCACUCGUAUUUUGGUGGUAUUUUGUAUAUAUGAUAA
apparent Kd [1, 5]: 26.8 nM
apparent Kd [1, 6]: 26.3 nM

GGUACAUGAGGAUCACCCAUGUAUUAGUGCCGAGGACCGGUACGGCCGCCACUCGCUUCACAUGAGGAUCACCCAUGUGUCACUG
apparent Kd [1, 5]: 29.8 nM
apparent Kd [1, 6]: 39.8 nM

GGUAUGUAUUCGGAAACGAAUGCAUACCAACGAGGACCGGUACGGCCGCCACUCGCCGUCCUCAAACAUGAGGAUCACCCAUGUA
apparent Kd [1, 3]: 25.9 nM
apparent Kd [1, 4]: 68.5 nM

AACGGUCGUACCGGAAUGAUCCUCAUGUAACGAGGACCGGUACGGCCGCCACUCGAUAACAUGAGGAUCACCCAUGUAAUAAUAA
apparent Kd [1, 3]: 12.9 nM
apparent Kd [1, 4]: 11 nM

ACCUGCGUUUGAUAAAAUCAGACGCAGGUUCGAGGACCGGUACGGCCGCCACUCGGACAUGAGGAUCACCCAUGUUUGACAUGGG
apparent Kd [1, 3]: 109 nM
apparent Kd [1, 4]: 256 nM

GGUUACUCUACGGCCGCCACUGUAAUGUAAAGAUACCUGUACAUGACAUGAGGAUCACCCAUGUACAGGACCGGGUAGUGUAACC
apparent Kd [1, 5]: 237 nM
apparent Kd [1, 6]: 48.1 nM

UAAUGCAGGUCGGCCGCCACUACACACAUGAGGAUCACCCAUGUAGUUACUGGGUGAAGUGGCAGUAGGACCGGGACCUGCAUAA
apparent Kd [1, 5]: 419 nM
apparent Kd [1, 6]: 516 nM

AUGCAUAGCACGGCCGCCACUCAAAUUAAACAUGAGGAUCACCCAUGUAACAUGGAUAAAAUAAAGAGGACCGGGUGAAAUGCAA
apparent Kd [1, 5]: 28.3 nM
apparent Kd [1, 6]: 18.9 nM

CUACAUUUGUAGAAACCGGUCACCAUUACUCGAGGACCGGUACGGCCGCCACUCGUGUCAUGUGAUACAUGAGGAUCACCCAUGU
apparent Kd [1, 5]: 22 nM
apparent Kd [1, 6]: 23.1 nM

AGUCUGGACUCGGCCGCCACUCGUGAUGCUUUGGCACAUGAGGAUCACCCAUGUGGUCGGCCUUAGAGGACCGGGAGUACCAGUC
apparent Kd [1, 5]: 56.1 nM
apparent Kd [1, 6]: 13.7 nM

UACUUGCUGACGGCCGCCACUAGAACAUGAGGAUCACCCAUGUACCCGGUCCUACAUGGGAUGACUAGGACCGGGUCAGCAAGAU
apparent Kd [1, 3]: 40.9 nM
apparent Kd [1, 4]: 141 nM

AACAUCUGGCGUGAUACCAGCCACAUGAGGAUCACCCAUGUCAACACUCGCAAUUGCGACGGCCCUUGGCAGCACGCAUCCUCAG
apparent Kd [2, 7]: 64 nM
apparent Kd [2, 8]: 12.1 nM

CCUAGCACACAUGAUACCAGCGACAUGAGGAUCACCCAUGUACGGCGUGUAUCGCAAGGUUGCCCUUGGCAGCAUGAUAGUGCUG
apparent Kd [2, 9]: 14.4 nM
apparent Kd [2, 10]: 182 nM

CUCUUCCGGAAGGAUACCAGCUACAUGAGGAUCACCCAUGUAGGAGCGGGUUUCUAAUGUAGCCCUUGGCAGCCUUAGCCCGUCG
apparent Kd [2, 9]: 17.6 nM
apparent Kd [2, 10]: 60.7 nM

UUUAUGGAGCUUUUAUUUACGAUUUCUGAUACCAGUGUUUCAUUUCACCCUUGGCAGCAGUGACAUGAGGAUCACCCAUGUAAUA
apparent Kd [2, 7]: 28 nM
apparent Kd [2, 8]: 22.3 nM

AACAUGAGGAUUGAUACCAGUCCAUGAGGAUCACAUGAGGAUCACCCAUGUGGAACAUGAGGCCCUUGGCAGCAGUACAACAUGA
apparent Kd [2, 7]: 15.6 nM
apparent Kd [2, 8]: 11 nM

AUAUUAGACCUGGAUACCAGCGACAUGAGGAUCACCCAUGUAUGUGCAUCUGCCAUGAUAUGCCCUUGGCAGCCACCGAGGUCGU
apparent Kd [2, 9]: 11.4 nM
apparent Kd [2, 10]: 19.1 nM

GAAAGAUGAGGCGGCAGUACCGAUGUCGAUACCAGCAUGAACAAAUGCCCUUGGCAGCGACAUGAGGAUCACCCAUGUAUCUGCG
apparent Kd [2, 9]: 11.3 nM
apparent Kd [2, 10]: 127 nM

ACAUGAGGAUCACCCAUGUAAAUCCUCGAUACCAGCCAAAGGAGAGGCCCUUGGCAGCGGAAAGGCCGGGUAUAAAUGUCCGGCC
apparent Kd [2, 7]: 134 nM
apparent Kd [2, 8]: 126 nM

AGCACAUGAGGAUCACCCAUGUGAGGUGAUACCAGUGAGAAGAAGCACCCUUGGCAGCACUUGGGUACAUGAGGAUCACCCAUGU
apparent Kd [2, 9]: 58.9 nM
apparent Kd [2, 10]: 169 nM
